ChEMBL document CHEMBL2057188, “Hybridizing ability and nuclease resistance profile of backbone modified cationic phosphorothioate oligonucleotides” (Bioorg Med Chem, 2012)

assay: Stability in presence of Crotalus admanteus venom phosphodiesterase assessed as intact compound level at 5.5 uM in 50 mM Tris-Hcl buffer (pH 7.5) containing 10 mM MgCl2 incubated for 15 mins at 37 degC by HPLC; type: ADME; conditions: pH 7.5, 0.25 h
In short: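 12-mers are first trimmed from the 3′ end with the venom 3′-exonuclease to give 7-mer substrates, which are purified by RP-HPLC. These are then re-incubated with enzyme in 50 mM Tris-HCl pH 7.5 with 10 mM MgCl2 at 37 °C for 15 min. The enzyme is heat-inactivated at 90 °C for 5 min, and the fraction of intact ODN remaining is quantified by HPLC.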

Compound	Stability
Cc1cn([C@H]2C[C@H](OP(=O)(O)O)[C@@H](CO[P@](=O)(O[C@H]3C[C@H](n4cc(C)c(=O)[nH]c4=O)O[C@@H]3COP(=O)(O)O[C@H]3C[C@H](n4cc(C)c(=O)[nH]c4=O)O[C@@H]3COP(=O)(O)O[C@H]3C[C@H](n4cc(C)c(=O)[nH]c4=O)O[C@@H]3COP(=O)(O)O[C@H]3C[C@H](n4ccc(N)nc4=O)O[C@@H]3COP(=O)(O)O[C@H]3C[C@H](n4ccc(N)nc4=O)O[C@@H]3COP(=O)(O)O[C@H]3C[C@H](n4ccc(N)nc4=O)O[C@@H]3CO)SCCCCCCN)O2)c(=O)[nH]c1=O	Stable
Cc1cn([C@H]2C[C@H](OP(=O)(O)O)[C@@H](CO[P@](=O)(S)O[C@H]3C[C@H](n4cc(C)c(=O)[nH]c4=O)O[C@@H]3COP(=O)(O)O[C@H]3C[C@H](n4cc(C)c(=O)[nH]c4=O)O[C@@H]3COP(=O)(O)O[C@H]3C[C@H](n4cc(C)c(=O)[nH]c4=O)O[C@@H]3COP(=O)(O)O[C@H]3C[C@H](n4ccc(N)nc4=O)O[C@@H]3COP(=O)(O)O[C@H]3C[C@H](n4ccc(N)nc4=O)O[C@@H]3COP(=O)(O)O[C@H]3C[C@H](n4ccc(N)nc4=O)O[C@@H]3CO)O2)c(=O)[nH]c1=O	Stable
Cc1cn([C@H]2C[C@H](OP(=O)(O)O)[C@@H](CO[P@@](=O)(O[C@H]3C[C@H](n4cc(C)c(=O)[nH]c4=O)O[C@@H]3COP(=O)(O)O[C@H]3C[C@H](n4cc(C)c(=O)[nH]c4=O)O[C@@H]3COP(=O)(O)O[C@H]3C[C@H](n4cc(C)c(=O)[nH]c4=O)O[C@@H]3COP(=O)(O)O[C@H]3C[C@H](n4ccc(N)nc4=O)O[C@@H]3COP(=O)(O)O[C@H]3C[C@H](n4ccc(N)nc4=O)O[C@@H]3COP(=O)(O)O[C@H]3C[C@H](n4ccc(N)nc4=O)O[C@@H]3CO)SCCN)O2)c(=O)[nH]c1=O	Stable
Cc1cn([C@H]2C[C@H](OP(=O)(O)O)[C@@H](CO[P@](=O)(O[C@H]3C[C@H](n4cc(C)c(=O)[nH]c4=O)O[C@@H]3COP(=O)(O)O[C@H]3C[C@H](n4cc(C)c(=O)[nH]c4=O)O[C@@H]3COP(=O)(O)O[C@H]3C[C@H](n4cc(C)c(=O)[nH]c4=O)O[C@@H]3COP(=O)(O)O[C@H]3C[C@H](n4ccc(N)nc4=O)O[C@@H]3COP(=O)(O)O[C@H]3C[C@H](n4ccc(N)nc4=O)O[C@@H]3COP(=O)(O)O[C@H]3C[C@H](n4ccc(N)nc4=O)O[C@@H]3CO)SCCN)O2)c(=O)[nH]c1=O	Stable
Cc1cn([C@H]2C[C@H](OP(=O)(O)O)[C@@H](CO[P@@](=O)(S)O[C@H]3C[C@H](n4cc(C)c(=O)[nH]c4=O)O[C@@H]3COP(=O)(O)O[C@H]3C[C@H](n4cc(C)c(=O)[nH]c4=O)O[C@@H]3COP(=O)(O)O[C@H]3C[C@H](n4cc(C)c(=O)[nH]c4=O)O[C@@H]3COP(=O)(O)O[C@H]3C[C@H](n4ccc(N)nc4=O)O[C@@H]3COP(=O)(O)O[C@H]3C[C@H](n4ccc(N)nc4=O)O[C@@H]3COP(=O)(O)O[C@H]3C[C@H](n4ccc(N)nc4=O)O[C@@H]3CO)O2)c(=O)[nH]c1=O	Stable
